Here are results for seven molecules from ChEMBL document CHEMBL1154862, “Synthesis of potent BACE-1 inhibitors incorporating a hydroxyethylene isostere as central core” (Eur J Med Chem, 2010).

A word on the IC50: it is the point on the concentration scale where inhibition reaches its midpoint.

The target in experiment [1] is T1, Beta-secretase 1 (Homo sapiens, UniProt P56817). Briefly: Inhibition of BACE1 after 30 mins by homogeneous time resolved fluorescence assay.
A further experiment has as its target Cathepsin D (Homo sapiens, UniProt P07339). Briefly: Inhibition of human liver cathepsin D after 20 mins by homogeneous time resolved fluorescence assay.
The target in experiment [2] is T1, Beta-secretase 1. Put plainly: Inhibition of human BACE1 in HEK293 cells stably co-transfected with mutant APP(swAPP751) assessed as Amyloid beta 1-40 level after 24 hrs by ELISA. The class given is cell-based. The method in brief:
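HEK-293 cells stably expressing Swedish mutant APP (swAPP751), grown in DMEM with 10% FCS, penicillin/streptomycin and 200 µg/mL hygromycin at 37 °C, 5% CO2. Seeded 2 × 10^4 cells/well, settled overnight, washed once with fresh medium, then inhibitor added (DMSO at most 1% final). Medium collected after 24 h; secreted Aβ1–40 measured by ELISA.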
(ELISA stands for enzyme-linked immunosorbent assay.)

Cathepsin D, sequence (P07339 65-162 limits assumed): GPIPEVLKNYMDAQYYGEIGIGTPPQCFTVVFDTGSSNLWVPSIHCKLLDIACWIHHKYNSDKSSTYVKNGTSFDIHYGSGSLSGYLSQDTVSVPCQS
Cathepsin D, sequence (P07339 169-412 limits assumed): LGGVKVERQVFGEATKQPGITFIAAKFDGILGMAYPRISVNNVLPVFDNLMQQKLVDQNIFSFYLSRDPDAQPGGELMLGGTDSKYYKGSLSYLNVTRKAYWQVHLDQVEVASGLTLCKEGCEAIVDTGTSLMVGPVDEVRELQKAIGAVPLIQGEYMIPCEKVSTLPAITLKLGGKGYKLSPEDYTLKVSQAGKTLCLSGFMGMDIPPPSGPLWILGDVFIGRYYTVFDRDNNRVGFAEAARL
T1 sequence (P56817 whole entry): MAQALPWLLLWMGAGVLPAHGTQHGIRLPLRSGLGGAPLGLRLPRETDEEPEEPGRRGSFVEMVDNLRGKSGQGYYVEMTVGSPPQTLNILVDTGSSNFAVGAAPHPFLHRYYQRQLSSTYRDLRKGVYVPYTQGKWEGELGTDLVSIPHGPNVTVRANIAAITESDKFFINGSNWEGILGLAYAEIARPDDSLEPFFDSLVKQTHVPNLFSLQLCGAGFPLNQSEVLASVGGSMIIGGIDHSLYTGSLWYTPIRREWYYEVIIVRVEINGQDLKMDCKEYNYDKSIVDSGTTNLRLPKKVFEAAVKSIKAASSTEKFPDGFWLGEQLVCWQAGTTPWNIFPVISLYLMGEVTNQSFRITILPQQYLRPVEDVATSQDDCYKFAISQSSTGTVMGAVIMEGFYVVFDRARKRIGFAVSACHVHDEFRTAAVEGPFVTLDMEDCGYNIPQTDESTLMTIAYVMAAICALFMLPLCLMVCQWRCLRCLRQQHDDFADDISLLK

As for `CC(C)[C@H](NC(=O)[C@H](C)C[C@H](O)[C@H](COCc1ccccc1)NC(=O)c1cc(C(=O)N[C@H](C)c2ccccc2)cc(N(C)S(C)(=O)=O)c1)C(=O)NCc1ccccc1`, the IC50 was 0.0036 µM at Beta-secretase 1 [1], 0.041 µM against Cathepsin D and 1 µM on Beta-secretase 1 [2].
Take `C[C@H](C[C@H](O)[C@H](COCc1cc(F)cc(F)c1)NC(=O)c1cc(C(=O)N[C@H](C)c2ccccc2)cc(N(C)S(C)(=O)=O)c1)C(=O)NC1CC1`: the IC50 against Beta-secretase 1 [1] is > 10 µM; at Cathepsin D, > 5 µM.
With `CNC(=O)c1cc(C(=O)N[C@@H](COCc2cc(F)cc(F)c2)[C@@H](O)C[C@@H](C)C(=O)N[C@H](C(=O)NCc2ccccc2)C(C)C)cc(N(C)S(C)(=O)=O)c1`, the IC50 is 1.26 µM against Beta-secretase 1 [1] and > 5 µM on Cathepsin D.
Regarding `CC(C)[C@H](NC(=O)[C@@H](C)C[C@H](O)[C@H](COc1cc(F)cc(F)c1)NC(=O)c1cc(C(=O)N[C@H](C)c2ccccc2)cc(N(C)S(C)(=O)=O)c1)C(=O)NCc1ccccc1`, the IC50 at Beta-secretase 1 [1] was 0.01 µM; against Cathepsin D it was 0.12 µM; at Beta-secretase 1 [2], 0.34 µM.
With `CC(C)[C@H](NC(=O)[C@H](C)C[C@H](O)[C@H](COCc1cc(F)cc(F)c1)NC(=O)c1cc(C(=O)N[C@H](C)c2ccccc2)cc(N(C)S(C)(=O)=O)c1)C(=O)NCc1ccccc1`, the IC50 at Cathepsin D was 0.21 µM; at Beta-secretase 1 [2] it was 4.5 µM.
For the molecule `CC(C)[C@H](NC(=O)[C@H](C)C[C@H](O)[C@H](COc1cc(F)cc(F)c1)NC(=O)c1cc(C(=O)N[C@H](C)c2ccccc2)cc(N(C)S(C)(=O)=O)c1)C(=O)NCc1ccccc1`, the IC50 against Beta-secretase 1 [1] turned out to be 0.0031 µM; on Cathepsin D it was 0.059 µM; on Beta-secretase 1 [2], 0.16 µM.
For `CSCC[C@H](NC(=O)[C@@H](NC(=O)OC(C)(C)C)C(C)C)C(=O)N[C@@H](COCc1cc(F)cc(F)c1)[C@@H](O)C[C@@H](C)C(=O)N[C@H](C(=O)NCc1ccccc1)C(C)C`, the IC50 against Beta-secretase 1 [1] came to 10 µM; on Cathepsin D, 0.00063 µM.
